# According to the RNAGym collection of RNA variant scans (doi:10.1038/nmeth.2970):
# B1: NELF-E aptamer (parent)
# chain: CCCAACGACUGCCGAGCGAGAUUACGCUUGAGCGCCCCACUGAGGAUGCCCACGGGCGAUUGGGGCACGG
# Variants of: B1
# Assay: HiTS-RAP
# Details: with NELF-E (Drosophila)
# Method in brief: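 Aptamer DNA templates carrying a T7 promoter and ter site were sequenced on an Illumina GAIIx flowcell, then transcribed in situ by T7 RNA polymerase and halted by GST-Tus (30 minutes, 37°C). Clusters were imaged after 30-minute room-temperature equilibration with NELF-E-mOrange at 0.064 to 1000 nM in HEPES binding buffer, and only the first binding curve was used. Intensities were normalised to sequencing intensity and averaged per sequence. Kd came from weighted Hill fits, keeping fits with variance below 1,000,000.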
row,Variant,Kd
1,A39U,23.5 nM
2,A39G,8.97 nM
3,G34U C35G,4.52 nM
4,G44U,7.32 nM
5,U41G G42U,5.09 nM
6,C12G U22C,6.9 nM
7,U10C U29G,6.02 nM
8,C9G A52G,4.79 nM
9,A5U U22C,5.1 nM
10,C12U U22G,5.99 nM
11,A5U A15G,5.49 nM
12,G30U A31G,6.4 nM
13,U29G C53U,3.72 nM
14,G14A G16U,6.52 nM
15,C13G U41G,5.26 nM
16,C6U G16U,6.67 nM
17,C9G G14U,6.47 nM
18,C12G A39G,10.3 nM
19,C6G C36U,7.42 nM
20,C12G U23G,5.85 nM
21,G7U G42A,59 nM
22,C13G G30A,4.93 nM
23,U29G G62A,18.7 nM
24,G11A A67U,6.87 nM

row,Variant,Kd
1,G14U U29C,7.48 nM
2,C9U,5.19 nM
3,U23G G45A,19.3 nM
4,U10G U61A,29.9 nM
5,U22G C35U,11.6 nM
6,A24G U61A,34.7 nM
7,A24G C36U,6.95 nM
8,A24G C36G,8.51 nM
9,U22G G34A,8.31 nM
10,A59G G64A,44.7 nM
11,A5G C33U,6.71 nM
12,U10G G55C,7.54 nM
13,G16U U41C,76.2 nM
14,C6G U60A,10.9 nM
15,C6G G48U,5.75 nM
16,C13G U47G,6.66 nM
17,G7U G11U,6.5 nM
18,A8U C27U,4.24 nM
19,C6G G16U,6.81 nM
20,U29G G56U,5.44 nM
21,G14U U41G,6.33 nM
22,U10G A15U,5.99 nM
23,A4G G7C,7.38 nM
24,G16U A21G,5.22 nM

row,Variant,Kd
1,C17G G34A,8.48 nM
2,C12A,4.42 nM
3,A8G G14A,6.2 nM
4,U29G U61G,14.4 nM
5,U29G U61A,28.1 nM
6,C66A,4.61 nM
7,C12G C13U,5.88 nM
8,C9G A31G,8.03 nM
9,G70C,4.44 nM
10,A5G C6U,5.92 nM
11,U41A G62A,102 nM
12,G34A,6.53 nM
13,A5U A24U,6.21 nM
14,A5U C9U,6.47 nM
15,C9G G64U,8.07 nM
16,U23G A31U,6.53 nM
17,A5G G63U,12.1 nM
18,A8U A67G,5.61 nM
19,G26C,13.8 nM
20,G26A,4.05 nM
21,G26U,5.53 nM
22,G7A U29G,6.46 nM
23,A5G A52G,4.26 nM
24,A4G A46U,72.7 nM

row,Variant,Kd
1,C12G U29G,5.61 nM
2,G7C G11U,7.68 nM
3,U10A U23C,5.46 nM
4,G14U G62A,19.1 nM
5,C17G G64A,6.78 nM
6,U22G U29A,5.82 nM
7,C17G G18C,6.41 nM
8,U23G U61C,67.8 nM
9,U28C U61A,43.5 nM
10,A8U A21G,6.05 nM
11,C6G G63A,19.7 nM
12,A8U A19G,6.26 nM
13,C6U G20U,8.79 nM
14,U23G G54U,11.1 nM
15,G14A U29C,4.73 nM
16,U10G A19U,4.96 nM
17,A5G C9U,6.36 nM
18,G16U A39U,23.5 nM
19,G14U U23G,6.29 nM
20,U10C G11U,5.91 nM
21,A4G C27G,5.73 nM
22,C13G A67G,5.62 nM
23,C6U,5.29 nM
24,A15G U41G,5.7 nM

row,Variant,Kd
1,A8G U10C,5.52 nM
2,A21G U28C,6.03 nM
3,G14A C53U,4.16 nM
4,C9G A43U,80.5 nM
5,C9G A43G,30.4 nM
6,C6G U23A,5.12 nM
7,C68U,4.59 nM
8,C13G C50U,14.7 nM
9,C6G G14U,6.12 nM
10,G7U G14A,6.59 nM
11,C13A A24G,9.1 nM
12,A15U G20U,7.81 nM
13,A5U C17G,6.36 nM
14,C13G C57U,6.43 nM
15,C6G U28G,6.54 nM
16,U29C A67U,5.08 nM
17,G7A,5.61 nM
18,A5G C17G,5.22 nM
19,A5U U29C,8.32 nM
20,A19G A39G,9.35 nM
21,G7U C25G,5.61 nM
22,C13G A21G,4.63 nM
23,G7U A19G,6.23 nM
24,U10G U28C,8.85 nM

row,Variant,Kd
1,C13G A52G,4.96 nM
2,A31G G54A,18.4 nM
3,A5G U28C,10.2 nM
4,G14A A52G,4.13 nM
5,G7A G11U,7.32 nM
6,U47A,10.2 nM
7,G55A G65U,6.71 nM
8,U29G A46G,22.4 nM
9,U29G A46U,77.8 nM
10,C6U A24G,5.94 nM
11,A8U U10C,5.96 nM
12,U10C U61C,41.4 nM
13,C9G U41G,6.14 nM
14,C9G U41C,80.7 nM
15,U22G G63U,14 nM
16,C9G A19G,5.58 nM
17,A8U U29A,4.61 nM
18,G48U,5.99 nM
19,C13U A52G,3.79 nM
20,G7U U10C,5.96 nM
21,G7U U10G,5.68 nM
22,G30C,6.15 nM
23,G30U,5.41 nM
24,U29G U60A,13.2 nM

row,Variant,Kd
1,C6G U41A,103 nM
2,A8U G14U,6.76 nM
3,U10G C57G,7.81 nM
4,A21G U23G,6.71 nM
5,G16A U22G,6.17 nM
6,G20U,6.04 nM
7,G20C,5.82 nM
8,G7A C13G,6.51 nM
9,A8G G18U,7.18 nM
10,C9G G42A,56.8 nM
11,U10G C38U,9.49 nM
12,U10G C50G,7.26 nM
13,U10G C50A,16.6 nM
14,A4G C50G,10.4 nM
15,U22G A39G,8.32 nM
16,G7U G65A,4.96 nM
17,C12G A31G,7.14 nM
18,U41G C57U,6.91 nM
19,C9U G65U,6.78 nM
20,C6G A31U,5.5 nM
21,U22G A59G,76.4 nM
22,A5G A67U,7.84 nM
23,U29G C51G,4.37 nM
